Screening results (PubChem BioAssay)
TRPC4 act: opens the mouse TRPC4 cation channel; B-score at 10 µM; HEK293 TRPC4beta/mu-opioid, Fluo4 calcium fluorescence; active compounds read high; Q9QUQ5; actives 0.49% (n = 310,000);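 active means B-score above 5 SD of library B-scores, and initial fluorescence ratio not above library mean plus 5 SD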;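 further: positive B-score marks a calcium rise read as TRPC4 activation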
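System: HEK293 cells stably co-expressing mouse TRPC4beta and mu-opioid receptor; Schedule: Fluo4 dye loading 45 min at room temperature, 110 s recording; Detection: Fluo4 fluorescence, kinetic; Evaluation: B-scored integrated calcium fluorescence ratio; Controls: buffer (low) and maximal DAMGO (high).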
TRPC4 PAM: TRPC4 (mouse) allosteric potentiation; Q9QUQ5; B-score at 10 µM; HEK293 TRPC4beta/mu-opioid, DAMGO EC20, Fluo-4 Ca2+ flux; active compounds read high; actives 0.42% (n = 310,000); AID 2227;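 active means B-score of calcium response area above 5 SD of library B-scores, with initial fluorescence ratio within 5 SD of library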;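 further: B-score of integrated fluorescence ratio over time as area under calcium response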
TRPC6 inh: inhibitors of mouse TRPC6 channel; actives 1.1% (n = 310,000); B-score at 10 µM; HEK293-TRPC6, membrane potential dye, ACh-evoked depolarization; active compounds read low; AID 2553;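 active means B-score under library mean minus 3 SD, initial fluorescence not abnormally high, positive integrated signal ratio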;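 further: B-score derived from integrated fluorescence ratio over the kinetic read; more negative B-score means stronger inhibition of depolarization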
TRPC4 inh: TRPC4 (mouse) channel inhibition; Q9QUQ5; HEK293 TRPC4beta/mu-opioid, DAMGO-evoked Fluo4 calcium flux; active compounds read low; B-score at 10 µM; actives 0.39% (n = 300,000); AID 2247;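 active means B-score over 3 SD under the library average, no early fluorescence shift, positive overall ratio signal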
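material = TRPC4beta/mu-opioid receptor HEK293 cell line | probe or stimulus = sequential submaximal and maximal DAMGO stimulation | compound dosing = one concentration per compound | measured by = Fluo4 Ca2+ flux fluorescence | evaluation = integrated fluorescence ratio relative to baseline, converted to per-well B score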
TRPC6 activator: mouse TRPC6 channel activation; Q61143; HEK293-TRPC6 membrane potential dye fluorescence; active compounds read high; B-score at 10 µM; actives 0.13% (n = 310,000); AID 2550;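 active means B-score of the integrated fluorescence ratio above library mean plus 3 SD, and starting fluorescence ratio within library mean plus 5 SD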;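 further: higher score means more depolarization so channel activation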
An asterisk follows results filed as active; i = inactive. Compounds with a hit are over-represented: about 2.3% of the library has one in this group of screens.

SMILES	TRPC4 act	TRPC4 PAM	TRPC6 inh	TRPC4 inh	TRPC6 activator
N#Cc1c(NC(=O)c2ccccc2)sc2c1CCCCC2	i	i	i	i	i
COc1ccc(S(=O)(=O)NCC(=O)N(CC(=O)NCc2ccco2)C2CCCC2)cc1	i	i	i	i	i
CC(Oc1ccc(Br)cc1)C(=O)Nc1ccc(S(=O)(=O)N(C)C2CCN(C)CC2)cc1 (stereo not given)	63*	i	i	i	i
COC(=O)c1ccccc1OCCCN(C)C	i	11*	i	i	i
COc1ccc2oc(C(=O)c3ccccc3)c(NC(=O)CN3CCN(C)CC3)c2c1	51*	19*	-8.1*	i	i
CCOC(=O)C1NC(=O)CC1c1ccccc1 (stereo not given)	i	i	i	i	i
O=[N+]([O-])c1ccc(/C=N/Nc2nc(N3CCCCC3)nc(N3CCCCC3)n2)o1	i	22*	i	i	i
Cc1cc(-c2nn(-c3ccccc3F)cc2CN(C)CC(O)CO)c(C)s1 (stereo not given)	i	i	i	i	i
Cc1oc(C(C)(C)C)cc1C(=O)N1CCN(c2ncccc2C(F)(F)F)CC1	i	11*	i	i	i
CCCCN1C2=NCCCN2c2cc(C)c(C)cc21	i	i	i	-7*	i
Cc1c(CCC(=O)O)c(=O)oc2c(C)c(OCc3cc4c(cc3Cl)OCO4)ccc12	i	i	i	i	i
COc1ccccc1C(=O)NC(=O)COC(=O)c1ncc(Cl)c(Cl)c1Cl	i	i	i	i	i
Cc1cccc2[nH]c(CN(C)C(=O)CC3C(=O)NCCN3CC(C)(C)C)nc12 (stereo not given)	i	i	i	i	i
CCCCOc1ccc(C(=O)NCC(=O)N2CCN(C(=O)c3ccco3)CC2)cc1	i	i	i	i	i
CC1(C)C(=O)NC(=O)N1Cc1ccccc1	76*	i	i	i	i
CC(C)COc1ccc(-c2nn(-c3ccccc3)cc2CO)cc1	i	10*	i	i	i
CCCCn1c(=N)n(CC(O)c2ccccc2)c2ccccc21 (stereo not given)	i	i	i	i	i
O=C(CN1CCN(Cc2ccc(Cl)cc2)C1=O)NCCCN1CCN(c2ccc(F)cc2)CC1	i	i	i	-6*	i
C/C(=N/NC(=O)c1cc2ccccc2cc1O)C1C(=O)c2ccccc2C1=O	i	i	i	i	i
COC(=O)C(=CC(=CN(C)C)C=C(C(=O)OC)C(=O)OC)C(=O)OC	i	i	i	i	i
CCN1CCN(c2ccc(S(=O)(=O)N3CCOCC3)cc2NC(=O)c2ccccc2OC(F)F)CC1	131*	i	i	i	i
Clc1ccc(C[n+]2cc(-c3ccccc3)n3c2CCC3)cc1Cl	i	i	i	-6*	i
O=C(CCN1CCC(c2ccc(Cl)s2)=N1)c1ccc(Cl)s1	i	i	i	i	i
N/C(Cc1cccc2ccccc12)=N\OC(=O)c1cccs1	i	i	i	-6*	i
COc1ccccc1N1CCN(C(c2ccccn2)c2nnnn2C2CCCCC2)CC1 (stereo not given)	74*	i	i	i	i
SMILES	TRPC4 act	TRPC4 PAM	TRPC6 inh	TRPC4 inh	TRPC6 activator
O=C(/C=C/c1ccc(Cl)cc1)N(Cc1ccccc1)C1CCS(=O)(=O)C1 (stereo not given)	i	20*	i	i	i
Cc1cccc(OCC(=O)N(C)CCc2ccccn2)c1	54*	i	i	i	i
CCCCN1C2=NC(c3ccccc3)CN2c2ccccc21 (stereo not given)	i	i	i	-6*	i
Cc1ccc(Cn2c(Cc3ccccc3)nc3ccccc32)cc1	i	i	i	-6*	i
CN(C(=O)CSc1ncnc2scc(-c3ccccc3)c12)C1CCS(=O)(=O)C1 (stereo not given)	i	i	i	i	i
O=C(Nc1ccc(F)cc1)N1CCN2C(=O)c3ccccc3C12c1ccccc1 (stereo not given)	i	i	i	-6*	i
Cc1cccn2c(=O)c3cc(C(N)=S)c(=N)n(CCCN4CCOCC4)c3nc12	i	i	i	i	i
CC(C)c1cc(C(=O)OCC(=O)N2CCN(C(=O)c3ccco3)CC2)c(O)c(C(C)C)c1	i	i	i	i	i
CC(C)(C)c1cc(CCC(=O)NNC(=O)c2ccco2)cc(C(C)(C)C)c1O	i	i	i	i	i
COc1ccc2c(Cl)c(-c3nnc(SCC(=O)c4ccccc4)n3C)sc2c1	104*	i	i	i	i
N=c1c(C(=O)NCc2ccc3c(c2)OCO3)cc2c(=O)n3ccccc3nc2n1Cc1cccnc1	i	i	i	i	i
CCOC(=O)c1ccc2nc(C)cc(Nc3cccc(C(=O)O)c3)c2c1	i	i	i	i	i
CC(C)c1ccc2c(c1)C(N1CCNCC1)Cc1ccc(F)cc1S2 (stereo not given)	i	i	i	i	i
Cc1ccc(-n2cc(CNC(C)c3cnn(C)c3C)c(-c3ccc(F)cc3)n2)cc1 (stereo not given)	184*	i	i	i	i
C/C(=N\N1CCN(C)CC1)c1ccc(Cl)c(Cl)c1	i	15*	i	i	i
CC(COc1ccccc1)N1CCC(CO)(CCc2ccccc2)CC1 (stereo not given)	51*	i	i	i	i
Cc1cccc(Cn2c(C(C)(C)C)cc3cccnc32)c1	i	i	i	-6*	i
Cc1cc(F)ccc1S(=O)(=O)N1CCCOC1CNC(=O)C(=O)NC1CC1 (stereo not given)	i	i	i	i	i
COC(=O)c1cccc(NC(=S)Nc2cccc(Cl)c2Cl)c1	i	i	i	-6*	i
COc1cccc(C(=O)N=c2sc3cc(S(C)(=O)=O)ccc3n2C)c1	i	i	i	i	i
CNC[C@@H](Cc1ccccc1)NC[C@@H](CC1CCCCC1)NCCCc1ccccc1	77*	i	i	i	i
Cc1ccc(CNc2nc(-c3cccs3)nc3ccccc23)cc1	i	i	i	i	i
COC(=O)c1ccccc1NC(=S)NC(=O)C1CCCCC1	i	16*	i	i	i
CCOC(=O)C1CCCN(CCC(=O)Nc2cccc(F)c2)C1 (stereo not given)	i	i	i	i	i
Cc1ccc(S(=O)(=O)/N=C2/NC(=O)/C(=C/c3ccc(Br)o3)S2)cc1	i	i	i	i	i
CCOc1cc(S(=O)(=O)NCCCN2CCOCC2)c(C)cc1C	i	i	i	i	i
CCOC(=O)C1(CC2CCCCO2)CCN(Cc2cc3ccccc3[nH]2)CC1 (stereo not given)	273*	i	i	i	i
